Results reported in ChEMBL document CHEMBL1135534, “Synthesis, cytotoxicity, and antiplasmodial and antitrypanosomal activity of new neocryptolepine derivatives” (J Med Chem, 2002).
Active and inactive are the calls of the source. The calls are words filed in the database; no cut-off is given here.

Key:
Nucleic Acid [1] = test: (§1) Inhibition of DNA interaction using DNA Methyl Green Assay.; format: nucleic-acid assay
Procedure, shortened: (§2)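 DNA–methyl green complex stirred 24 h at 37 °C in 0.05 M Tris-HCl pH 7.5 with 7.5 mM MgSO4. Compound dried in wells under vacuum, then complex solution added. Absorbance at 620 nm compared between start and 24 h. IC50 taken as the concentration giving 50% absorbance decrease (50% dye displacement).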

MRC5 = test: Cytotoxicity against human diploid embryonic lung cell line MRC-5 using MTT assay; format: functional, cell-based
Procedure, shortened: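 Cells seeded at 5000 per well and washed after 24 h. 2-fold drug dilutions added in RPMI + 5% FCS, final DMSO below 0.5%. Incubated 7 days at 37 °C, 5% CO2/95% air. MTT read-out at 540 nm as percent reduction versus untreated controls. IC50 in triplicate (mean ± SD).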

Plasmodium falciparum [2] = test: Antiplasmodial activity against chloroquine-resistant Plasmodium falciparum W2; format: functional, organism-based
Procedure, shortened: (§3)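 Asexual P. falciparum cultures at 1% parasitaemia and 2% haematocrit (W2 for line 1, Ghana for line 2) exposed to 2-fold serial dilutions of the HCl salt for 48 h at 37 °C under 93% N2/4% CO2/3% O2. Plates frozen at -20 °C to lyse cells. Parasite LDH read-out: APAD reduction coupled to NBT formazan at 650 nm. IC50 in triplicate, mean ± SD.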

Plasmodium falciparum [3] = test: Antiplasmodial activity against chloroquine-sensitive Plasmodium falciparum Ghana; format: functional, organism-based; procedure, shortened: as §3
Trypanosoma cruzi = test: Antitrypanosomal activity against Trypanosoma cruzi; format: functional, organism-based
Procedure, shortened: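 Primary mouse peritoneal macrophages seeded at 30 000 per well; after 24 h, about 10 000 trypomastigotes added per well with 2-fold drug dilutions. Incubated 4 days at 37 °C in 5% CO2/95% air. Cells MeOH-fixed and Giemsa-stained. Percent reduction of total parasite load (free trypomastigotes plus intracellular amastigotes) versus untreated cultures scored microscopically. IC50 in triplicate (mean ± SD).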

Trypanosoma brucei = test: Antitrypanosomal activity against Trypanosoma brucei.; format: functional, organism-based
Procedure, shortened: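 Bloodstream-form trypomastigotes grown in HMI-9 medium; 10 000 parasites per well exposed to a range of compound concentrations for 4 days. Multiplication read colorimetrically at 490 nm after MTT addition. Test compounds as hydrochloride salts; IC50 determined in triplicate (mean ± SD).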

[4] = Inhibition of beta-hematin formation; active
[5] = target: T1, Histidine-rich protein PFHRP-II (Plasmodium falciparum) (UniProt P05227); test: Inhibition of beta-hematin formation; active; format: functional
T1 sequence (whole entry): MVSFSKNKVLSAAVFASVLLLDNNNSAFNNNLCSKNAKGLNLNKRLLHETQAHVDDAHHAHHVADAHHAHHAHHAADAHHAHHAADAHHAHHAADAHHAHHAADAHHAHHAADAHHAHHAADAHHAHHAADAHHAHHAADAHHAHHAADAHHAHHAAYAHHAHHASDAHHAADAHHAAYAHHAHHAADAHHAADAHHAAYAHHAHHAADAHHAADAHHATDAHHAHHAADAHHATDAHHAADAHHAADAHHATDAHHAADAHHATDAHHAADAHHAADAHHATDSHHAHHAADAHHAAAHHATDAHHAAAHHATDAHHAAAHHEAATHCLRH
Procedure, shortened: (§4)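 Hematin solutions received compound at 3 equiv relative to hemin before acidification. Incubated 40 min at 60 °C, then cooled and filtered; precipitate washed with water and dried. β-Hematin detected by FT-IR bands at 1660 and 1207 cm-1. Hemin without compound served as the formation control. Result is a qualitative yes/no call.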

[6] = target: T1, Histidine-rich protein PFHRP-II (Plasmodium falciparum); test: Inhibition of beta-hematin formation; no inhibition; format: functional; procedure, shortened: as §4
Nucleic Acid [7] = test: as §1; format: functional; procedure, shortened: as §2
Nucleic Acid [8] = test: as §1; format: nucleic-acid assay; conditions: concentration not given here; procedure, shortened: as §2

Structure (SMILES)	IC50 (Nucleic Acid [1])	IC50 (MRC5)	IC50 (Plasmodium falciparum [2])	IC50 (Plasmodium falciparum [3])	IC50 (Trypanosoma cruzi)	IC50 (Trypanosoma brucei)	inhibition [4]	inhibition [5]	inhibition [6]	IC50 (Nucleic Acid [7])	inhibition (Nucleic Acid [8])
Cn1c2nc3ccccc3c-2cc2cc(Br)ccc21	> 400 µM	> 32 µM	4 µM	6 µM	> 32 µM	1 µM	Active				
Cn1c2nc3ccccc3c-2cc2cc(C#N)ccc21	> 600 µM	16 µM	15.3 µM	17 µM	16.3 µM	4 µM					
Cn1c2nc3ccc(C#N)cc3c-2cc2ccccc21	> 1000 µM	> 32 µM	> 32 µM	> 32 µM		> 32 µM	Active				
COc1ccc2[nH]c3nc4ccccc4c-3cc2c1	> 1000 µM	> 32 µM	> 32 µM	> 32 µM		> 32 µM		Active			
Cn1c2nc3ccc(C#N)cc3c-2cc2cc(Cl)ccc21		> 32 µM	> 32 µM	> 32 µM		> 32 µM					
Cn1c2nc3ccccc3c-2cc2cc(Cl)ccc21	> 500 µM	16.5 µM	5 µM	21 µM	12 µM	1.3 µM	Active				
Fc1ccc2[nH]c3nc4ccccc4c-3cc2c1	> 1000 µM	> 32 µM	> 32 µM	> 32 µM	> 32 µM	> 32 µM			No inhibition		
COc1ccc2c(c1)cc1c3cc(C#N)ccc3nc-1n2C	> 500 µM	> 32 µM	17 µM	28.3 µM	1 µM	1 µM			No inhibition		
Clc1ccc2[nH]c3nc4ccccc4c-3cc2c1	> 1000 µM	> 32 µM	> 32 µM	> 32 µM	> 32 µM	> 32 µM	Active				
Cn1c2nc3ccccc3c-2cc2cc(F)ccc21	> 500 µM	15 µM	4.7 µM	19.3 µM	6 µM	14.3 µM	Active				
Cn1c2nc3ccc(C#N)cc3c-2cc2cc(C(F)(F)F)ccc21	> 200 µM	> 32 µM	6.7 µM	14 µM	> 32 µM	> 32 µM					
Clc1cc(Cl)c2[nH]c3nc4ccccc4c-3cc2c1		> 32 µM	> 32 µM	> 32 µM		> 32 µM	Active			> 1000 µM	
COc1cccc2c1cc1c3ccccc3nc-1n2C	> 1000 µM	5 µM	12.3 µM	17.7 µM	4 µM	1.3 µM			No inhibition		
Cn1c2nc3ccccc3c-2cc2ccc(C(F)(F)F)cc21	> 500 µM	18 µM			> 32 µM	16.7 µM		Active			
C[n+]1c2ccccc2cc2[n-]c3ccccc3c21 [CRYPTOLEPINE]	65.7 µM	1.5 µM	2 µM	2.3 µM		3 µM	Active				
COc1ccc2c(c1)cc1c3ccccc3nc-1n2C	77.9 µM	4 µM	4.7 µM	4.3 µM	1.7 µM	0.3 µM			No inhibition		
Cn1c2nc3ccccc3c-2cc2cc(I)ccc21	> 400 µM	16 µM	6.3 µM	17.7 µM	18.3 µM	1 µM	Active				
Cn1c2nc3ccccc3c-2cc2ccc(Cl)cc21	> 700 µM	15.5 µM			17 µM	9.3 µM		Active			
Cn1c2nc3ccccc3c-2cc2ccc(Br)cc21	> 600 µM	18.5 µM			> 32 µM	27.3 µM		Active			
COc1ccc2cc3c4ccccc4nc-3n(C)c2c1	150 µM	3.5 µM			1 µM	0.4 µM			No inhibition		37%
CSc1ccc2c(c1)cc1c3ccccc3nc-1n2C	> 600 µM	5 µM	3.7 µM	4 µM	4 µM	0.8 µM	Active				
Cn1c2nc3ccccc3c-2cc2c(Br)cccc21	> 600 µM	16 µM	> 32 µM	> 32 µM	15.7 µM	16.7 µM			inactive		
Cc1ccc2c(c1)cc1c3ccccc3nc-1n2C		0.95 µM	2.3 µM	2.7 µM		0.1 µM					
Cn1c2nc3ccccc3c-2cc2cc([N+](=O)[O-])ccc21	> 1000 µM	> 32 µM	> 32 µM	29 µM		0.7 µM					
Cn1c2nc3ccccc3c-2cc2c(C(F)(F)F)cccc21	> 400 µM	16 µM	> 32 µM	> 32 µM	16.3 µM	> 32 µM					
Cn1c2nc3ccc(C#N)cc3c-2cc2cc(F)ccc21	> 600 µM	11 µM	14.7 µM	16.3 µM	> 32 µM	4 µM	Active				
Cn1c2nc3ccccc3c-2cc2ccccc21 [NEOCRYPTOLEPINE]	92.8 µM	11 µM	14 µM	27.3 µM	4 µM	4 µM	Active				
